The record followed here is ChEMBL document CHEMBL4359917, “Design, synthesis, and biological evaluation of novel benzodiazepine derivatives as anticancer agents through inhibition of tubulin polymerization in vitro and in vivo” (Eur J Med Chem, 2019).

The subject of series [1] is A549. As to the kind of experiment: Induction of apoptosis in human A549 cells assessed as early apoptotic cells at 10 nM after 24 hrs by annexin V-FITC/propidium iodide staining based flow cytometry (reference value: 0.19 %). The series is classed as functional. In short, it runs like this:
(§1)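 A549 cells treated at 1, 5 or 10 nM for 24 or 48 h, then analysed by flow cytometry. Quadrants: upper left necrotic, upper right late apoptotic, bottom left live, bottom right early apoptotic. Three experiments; representative results shown.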

For series [2], the system named is A549. As to the kind of experiment: Induction of apoptosis in human A549 cells assessed as necrotic cells at 5 nM after 24 hrs by annexin V-FITC/propidium iodide staining based flow cytometry (reference value: 0.03 %). The series is classed as functional. In short, it runs like this:
as §1
Background: Flow cytometry measures light scatter and fluorescence of single cells or particles in a stream.

A short description of series [3]: Metabolic stability in Sprague-Dawley rat liver microsomes assessed as parent compound remaining after 150 mins in presence of NADPH by HPLC-UV-MS analysis. Conditions: Sprague-Dawley, liver microsomes, read-out: Stability. Format: ADME, Microsome. In short, it runs like this:
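Compound incubated with rat liver microsomes in buffer containing an NADPH regenerating system. Percentage of parent remaining was determined at time points up to 180 min, and half-life was derived.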
In general terms: Liver microsomes are vesicles of endoplasmic reticulum, rich in cytochrome P450 enzymes.

Series [4] relates to A549. As to the kind of experiment: Cell cycle arrest in human A549 cells assessed as increase in cell accumulation at G2/M phase measured after 24 to 48 hrs by RNase/propidium iodide staining based flow cytometry analysis. The series is classed as functional.
Series [5] has as its system A549. As to the kind of experiment: Induction of apoptosis in human A549 cells assessed as live cells at 5 nM after 48 hrs by annexin V-FITC/propidium iodide staining based flow cytometry (reference value: 99.75 %). Format: functional. Summed up:
as §1

The test system of series [6] is A549. As to the kind of experiment: Induction of apoptosis in human A549 cells assessed as early apoptotic cells at 5 nM after 24 hrs by annexin V-FITC/propidium iodide staining based flow cytometry (reference value: 0.19 %). Format: functional. In short, it runs like this:
as §1

The subject of series [7] is A549. As to the kind of experiment: Cell cycle arrest in human A549 cells assessed as appearance of hypodiploid DNA content at sub G1 phase at 1 to 10 nM after 48 hrs by RNase/propidium iodide staining based flow cytometry analysis. The series is classed as functional.
For series [8], the system named is A549. In words: Induction of apoptosis in human A549 cells assessed as live cells at 10 nM after 24 hrs by annexin V-FITC/propidium iodide staining based flow cytometry (reference value: 99.75 %). The series is classed as functional. In short, it runs like this: as §1
In series [9] the test system is A549. In words: Induction of apoptosis in human A549 cells assessed as live cells at 10 nM after 48 hrs by annexin V-FITC/propidium iodide staining based flow cytometry (reference value: 99.75 %). Format: functional. In short, it runs like this:
as §1

Series [10] has as its system A549. As to the kind of experiment: Induction of apoptosis in human A549 cells assessed as early apoptotic cells at 10 nM after 48 hrs by annexin V-FITC/propidium iodide staining based flow cytometry (reference value: 0.19 %). The series is classed as functional. Summed up:
as §1

Activity calls are given as the source filed them. The rule behind the calls is not given here.

Turning to `COc1ccc2c(c1O)NC(=O)CN=C2c1cc(OC)c(OC)c([Se]C)c1`, the Activity in the series on A549 [1] is 23.06%; in the series on A549 [2], 0.03%; in the series on A549 [4], “Dose-dependent effect”; with A549 [5] it was 57.32%; with A549 [6] it was 13.15%; with A549 [8], 76.72%. Further, the Activity is 11.84% in the series with A549 [9] and 65.4% in the series with A549 [10]. Besides, the remaining at 2.5 h in [3] was 57.4%. The outcome with A549 [7] was Active.
